Assay outcomes from PubChem BioAssay.
SENP6 inh – inhibitors of human SENP6 protease; Recombinant SENP6 catalytic domain, aminoluciferin luminescence; inhibition, % at 10 µM; 330,000 tested, 1.8% active;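 active = inhibition above about 50% at the single tested dose, limit read from the data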;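 also: plate controls were DMSO wells with enzyme for no effect and DMSO wells lacking enzyme for full effect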
SENP1 FRET inh – inhibitors of human SENP1 SUMO protease catalytic domain. inhibition, % at 10 µM. 360,000 tested, 0.21% active. recombinant SENP1 catalytic domain, CyPet-SUMO1-YPet FRET cleavage;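 active = inhibition at least 30% at 10 µM, raw YFP signal under a set limit, fluorescence ratio 0.5 to 1.5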;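 also: 0% = enzyme with DMSO and 100% = no enzyme wells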
Target sequence (Q9P0U3 419-644 limits assumed): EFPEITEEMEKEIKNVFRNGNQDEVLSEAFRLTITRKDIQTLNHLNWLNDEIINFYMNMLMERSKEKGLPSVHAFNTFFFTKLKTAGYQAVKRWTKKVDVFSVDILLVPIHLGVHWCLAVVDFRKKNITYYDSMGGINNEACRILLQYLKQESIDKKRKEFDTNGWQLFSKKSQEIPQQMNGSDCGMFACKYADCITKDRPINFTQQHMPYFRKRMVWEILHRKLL
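material = recombinant human SENP1 catalytic domain, His6-tagged | quantity = 20 pM enzyme | reagent = 25 nM SUMO1 FRET substrate | compound dosing = 10 µM single point, 0.5% DMSO | timing = 50 min enzyme reaction, room temperature, light-protected | detection = FRET, CFP and YFP emission | control set = no-enzyme low, enzyme-DMSO high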
SENP7 block – blocks the human protease SENP7 | 330,000 tested, 1.5% active | Q9BQF6 | inhibition, % at 5 µM | recombinant SENP7, Z-RLRGG-aminoluciferin luminescence, 40 min;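 active = inhibition above about 50% at the single test dose, limit read from the data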;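 also: plate controls were DMSO with enzyme for no effect and no enzyme buffer wells for full effect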
SENP8 block-1 – inhibitors of human SENP8 protease; inhibition, % at 10 µM; purified SENP8, Z-RLRGG-aminoluciferin cleavage, luminescence; 330,000 tested, 1.2% active; Q96LD8; in the data active = inhibition above about 50%
Target sequence (Q96LD8 whole entry, looked up): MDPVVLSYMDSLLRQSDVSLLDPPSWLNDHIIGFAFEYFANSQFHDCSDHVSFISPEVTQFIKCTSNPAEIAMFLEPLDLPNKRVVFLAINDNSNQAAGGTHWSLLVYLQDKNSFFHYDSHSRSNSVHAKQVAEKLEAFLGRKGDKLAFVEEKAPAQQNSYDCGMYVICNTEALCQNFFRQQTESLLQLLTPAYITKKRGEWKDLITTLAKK
Platelet DG rel – modulates dense granule release in human platelets; AID 1663; inhibition, %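 (compounds screened at 7.5 µM in platelet-rich plasma)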; human platelet-rich plasma, SFLLRN dense granule ATP release, luminescence; 300,000 tested, 0.22% active;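 active = mean replicate score, as percent of positive control, at or above 50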
SENP8 block-2 – inhibitors of human SENP8 protease; Q96LD8; 360,000 tested, 0.64% active; inhibition, % at 20 µM; recombinant SENP8, Nedd8 substrate fluorescence; in the data active = inhibition mostly above about 40%, no sharp cut-off; inactive = mostly below about 27%
SENP8 confirm – human SENP8 inhibition, confirmed. shares compounds with SENP7 block. AID 488912. inhibition, % at 12.5 µM. Recombinant SENP8, Z-RLRGG-aminoluciferin luminescence, 60 min. 6,200 tested, 40% active;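 active = mean inhibition across replicates above about 50%, limit read from the data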
SENP6 conf – confirmation of human SENP6 protease inhibitors | recombinant SENP6, Z-RLRGG-aminoluciferin luminescence | inhibition, % at 12.5 µM | shares compounds with SENP7 block | 6,200 tested, 58% active
SENP7 conf – confirmation of human SENP7 protease inhibitors; inhibition, % at 12.5 µM; 6,200 tested, 69% active; recombinant SENP7, Z-RLRGG-aminoluciferin luminescence, 40 min; shares compounds with SENP7 block
Casp3 select – caspase-3 inhibition (SENP selectivity assay) | shares compounds with SENP7 block | purified caspase-3, Z-DEVD-aminoluciferin luminescence, 60 min | inhibition, % at 12.5 µM | 6,200 tested, 60% active;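 active = mean inhibition above about 50%, limit read from the data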;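 also: plate controls were enzyme with DMSO for no effect and wells without caspase-3 for full effect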
Target sequence (P42574 28-227 limits assumed): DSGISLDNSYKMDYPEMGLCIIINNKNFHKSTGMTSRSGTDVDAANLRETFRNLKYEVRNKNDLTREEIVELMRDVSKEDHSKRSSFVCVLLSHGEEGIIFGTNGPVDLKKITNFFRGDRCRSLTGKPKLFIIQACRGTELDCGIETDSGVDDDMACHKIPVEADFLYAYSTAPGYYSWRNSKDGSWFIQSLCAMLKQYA
SENP luc ctr – interferes with luciferase luminescence in SENP counter-screen. shares compounds with SENP7 block. Pre-incubated SENP8/Z-RLRGG-aminoluciferin, luciferase luminescence interference. inhibition, % at 12.5 µM. 6,200 tested, 39% active;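 active = mean inhibition above about 50% when retested at one dose, limit read from the data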;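 also: plate controls were DMSO wells with completed reaction for no effect and substrate without enzyme for full effect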
An asterisk follows results filed as active. Most compounds without a hit are left out; they make up all but 2.6% or so of the library.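 The calls were made as follows, unless noted: active = mean inhibition above about 50% in the one-dose retest (limit read from the data); inactive = the rest.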

Results for CC(=O)OCc1c(C(F)(F)F)nn(C)c1Oc1ccccc1 ?
SENP6 inh: 9; SENP1 FRET inh: -1; SENP7 block: 4; SENP8 block-1: 2; Platelet DG rel: -3; SENP8 block-2: 33

Results for CN1CC=C2C(C#N)=C(N)C(C#N)(C#N)C(c3cccc(Cl)c3Cl)C2C1 (centres undefined) ?
SENP6 inh: 2; SENP1 FRET inh: -17; SENP7 block: -10; SENP8 block-1: -7; Platelet DG rel: -13; SENP8 block-2: -463

What do the screens show for `O=C(Nc1ccc(-c2noc(-c3cccs3)n2)cc1)c1cccnc1`?
SENP6 inh: 38; SENP1 FRET inh: -3; SENP7 block: 55*; SENP8 block-1: 20; Platelet DG rel: 2; SENP8 block-2: 7; SENP8 confirm: 5; SENP6 conf: 41; SENP7 conf: 68*; Casp3 select: 26; SENP luc ctr: 7

Results for CN(C)c1ccc(/C=N/n2ncc3ccccc32)cc1 ?
SENP6 inh: 76*; SENP1 FRET inh: -17; SENP7 block: 2; SENP8 block-1: 68*; Platelet DG rel: 7; SENP8 block-2: -252; SENP8 confirm: -5; SENP6 conf: 85*; SENP7 conf: 97*; Casp3 select: 70*; SENP luc ctr: 43

Results for CCCCn1c(-c2ccncc2)nc2c1c(=O)[nH]c(=O)n2CC(C)C ?
SENP6 inh: 22; SENP1 FRET inh: -4; SENP7 block: 3; SENP8 block-1: 6; Platelet DG rel: 1; SENP8 block-2: -408

How did Cc1ccc2nc(NC(=O)c3ccco3)sc2c1 do in these assays?
SENP6 inh: 92*; SENP1 FRET inh: -1; SENP7 block: 96*; SENP8 block-1: 93*; Platelet DG rel: 22; SENP8 block-2: -151; SENP8 confirm: 5; SENP6 conf: 94*; SENP7 conf: 101*; Casp3 select: 92*; SENP luc ctr: 58*

What do the screens show for `Nc1ccc2c(c1)C(=O)c1ccccc1-2`?
SENP6 inh: -6; SENP1 FRET inh: 1; SENP7 block: -5; SENP8 block-1: -11; Platelet DG rel: 4; SENP8 block-2: 10

What do the screens show for `CC(Sc1nc2cc(Cl)ccc2s1)C(=O)Nc1cccc(S(=O)(=O)N2CCOCC2)c1` (centres undefined)?
SENP6 inh: -15; SENP1 FRET inh: 0; SENP7 block: -1; SENP8 block-1: -3; Platelet DG rel: -9; SENP8 block-2: 15

How did O=C(CCS(=O)(=O)Cc1ccccc1)Nc1ncc([N+](=O)[O-])s1 do in these assays?
SENP6 inh: 88*; SENP1 FRET inh: -12; SENP7 block: 83*; SENP8 block-1: 84*; Platelet DG rel: 4; SENP8 block-2: 7; SENP8 confirm: -1; SENP6 conf: 83*; SENP7 conf: 97*; Casp3 select: 71*; SENP luc ctr: 82*

Results for Cc1nc(C#N)c(N/N=C/c2cccc(Cl)c2)o1 ?
SENP6 inh: 78*; SENP1 FRET inh: 2; SENP7 block: 11; SENP8 block-1: 86*; Platelet DG rel: 5; SENP8 block-2: -19; SENP8 confirm: -3; SENP6 conf: 91*; SENP7 conf: 100*; Casp3 select: 80*; SENP luc ctr: 84*

What do the screens show for `C=C1C(=O)O[C@H]2C1CC[C@@](C)(O)C13C=CC(C)(C21)C1(C3)C(=O)O[C@@H]2C3C(C)=CCC3[C@](C)(O)C[C@H](OC(C)=O)C21` (some centres undefined)?
SENP6 inh: 5; SENP1 FRET inh: -4; SENP7 block: 13; SENP8 block-1: 10; Platelet DG rel: 5; SENP8 block-2: 9

What do the screens show for `O/C(=C\c1ccc2ccccc2n1)c1ccc(O)cc1O`?
SENP6 inh: 91*; SENP1 FRET inh: -33; SENP7 block: 92*; SENP8 block-1: 93*; Platelet DG rel: 26; SENP8 block-2: 28; SENP8 confirm: 95*; SENP6 conf: 96*; SENP7 conf: 102*; Casp3 select: 92*; SENP luc ctr: 47

What do the screens show for `CCOC(=O)[C@H]1[C@H]2COc3ccc(Cl)cc3[C@@H]2N2C(=O)[C@@H](CO)NC(=O)[C@@]12C`?
SENP6 inh: 0; SENP1 FRET inh: 0; SENP7 block: -3; SENP8 block-1: 3; SENP8 block-2: 1

How did O=C1CN(c2ccccc2Cl)C(=O)CN1c1ccccc1Cl do in these assays?
SENP6 inh: 11; SENP1 FRET inh: 1; SENP7 block: -5; SENP8 block-1: 4; Platelet DG rel: 3; SENP8 block-2: 14

What do the screens show for `Cc1cc2nc(-c3ccc(=O)[nH]c3)n(Cc3ccccc3)c2cc1C`?
SENP6 inh: 17; SENP1 FRET inh: -7; SENP7 block: 1; SENP8 block-1: 2; Platelet DG rel: 6; SENP8 block-2: -164

Results for O=c1cc(-c2ccccc2)[nH]n1-c1nc2ccccc2[nH]1 ?
SENP6 inh: 65*; SENP1 FRET inh: -64; SENP7 block: 11; SENP8 block-1: 24; Platelet DG rel: 3; SENP8 block-2: -264; SENP8 confirm: 35; SENP6 conf: 52*; SENP7 conf: 85*; Casp3 select: 78*; SENP luc ctr: 49

Results for CC(C)c1ccc(OCc2nc(-c3ccccn3)no2)c(Br)c1 ?
SENP6 inh: 85*; SENP1 FRET inh: 0; SENP7 block: 69*; SENP8 block-1: 67*; Platelet DG rel: 3; SENP8 block-2: 29; SENP8 confirm: 74*; SENP6 conf: 82*; SENP7 conf: 93*; Casp3 select: 63*; SENP luc ctr: 70*

What do the screens show for `O=C(OCc1csc(-c2ccccc2)n1)c1cccs1`?
SENP6 inh: 95*; SENP1 FRET inh: 0; SENP7 block: 96*; SENP8 block-1: 92*; Platelet DG rel: -9; SENP8 block-2: 20; SENP8 confirm: 97*; SENP6 conf: 97*; SENP7 conf: 101*; Casp3 select: 91*; SENP luc ctr: 90*

Results for COC(=O)c1sccc1NC(=O)Cc1ccc(Br)cc1 ?
SENP6 inh: 59*; SENP1 FRET inh: -1; SENP7 block: 21; SENP8 block-1: 40; Platelet DG rel: 1; SENP8 block-2: 11; SENP8 confirm: 60*; SENP6 conf: 56*; SENP7 conf: 48; Casp3 select: 48; SENP luc ctr: 40

Results for Cc1ccccc1S(=O)(=O)NC(=O)C1(C)CCN1C(=O)CCc1ccccc1 (centres undefined) ?
SENP1 FRET inh: 3; SENP8 block-2: 12
